From ChEMBL document CHEMBL4145675, “2-Phenylquinoline S. aureus NorA Efflux Pump Inhibitors: Evaluation of the Importance of Methoxy Group Introduction” (J Med Chem, 2018)
≈ marks a conversion by molar mass, not a printed value. Calls of active or inactive are those of the source. No cut-off for these calls is given here.

Columns and labels:
[1] = Selectivity index, ratio of CC50 for human THP1 cells to inhibition of NorA in Staphylococcus aureus SA-1199B expressing GrlA A116E mutant assessed as minimal potentiating drug concentration causing 8 fold reduction in ciprofloxacin MIC by microdilution method based Checkerboard assay; assay type: toxicity; details: read-out: Selectivity Index
Method in brief: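 CC50 cells (HepG2 for […], THP-1 for […]) were grown to confluence in RPMI 1640 with 10% FCS, penicillin and streptomycin. They were exposed 24 h at 37 °C to 0–250 µg/mL. Viability was read by ATP bioluminescence, triplicate. CC50 is the concentration reducing cell number 50% versus untreated.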

[2] = system: Staphylococcus aureus; assay: Antimicrobial activity against mepA deficient Staphylococcus aureus SA-K2885 by microdilution method; assay type: organism-based; details: in vivo
Method in brief: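 CLSI broth microdilution MIC of the compound alone in norA-deleted strains. SA-K2885 carries empty pALC2073 and SA-K2886 carries pALC2073-mepA (xyl/tetO promoter). 0.05 µg/mL tetracycline was present throughout to induce.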

[3] = Drug metabolism in mouse liver microsomes assessed as compound demethylation at 50 uM in presence of NADPH regenerating system incubated for 120 mins by UPLC/MS analysis; assay type: ADME, microsome; details: 2 h, in the assay text read “hydroxylation and ring opening” for “demethylation”
Method in brief: (§1)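 1 mg/mL mouse liver microsomes in 0.1 M Tris-HCl pH 7.4 with test compound at 50 µM, DMSO up to ~3%. Preincubated 5 min at 37 °C, then started with NADPH regeneration system. Stopped at 120 min with cold methanol and centrifuged. Supernatant analysed by UPLC/MS (ESI, tandem quadrupole).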

[4] = target: T1, Quinolone resistance protein NorA (Staphylococcus aureus) (UniProt P0A0J7); assay: Inhibition of NorA in Staphylococcus aureus SA-K2378 assessed as synergistic potentiation of ciprofloxacin-induced antimicrobial activity at 0.78 ug/ml by microdilution method based Checkerboard assay
T1 sequence (whole entry): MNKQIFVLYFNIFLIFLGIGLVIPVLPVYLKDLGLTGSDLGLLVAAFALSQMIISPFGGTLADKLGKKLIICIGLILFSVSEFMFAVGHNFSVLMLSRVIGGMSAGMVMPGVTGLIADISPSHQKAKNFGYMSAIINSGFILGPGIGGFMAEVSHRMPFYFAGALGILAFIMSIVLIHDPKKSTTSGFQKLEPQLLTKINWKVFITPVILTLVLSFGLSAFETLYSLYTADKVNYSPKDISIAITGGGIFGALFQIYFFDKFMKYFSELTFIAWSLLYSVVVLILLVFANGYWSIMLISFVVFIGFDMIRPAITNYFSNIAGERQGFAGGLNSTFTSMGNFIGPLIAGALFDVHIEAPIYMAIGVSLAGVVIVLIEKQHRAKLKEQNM

[5] = target: T1, Quinolone resistance protein NorA (Staphylococcus aureus); assay: Inhibition of NorA in Staphylococcus aureus SA-1199B expressing GrlA A116E mutant assessed as synergistic potentiation of ciprofloxacin-induced antimicrobial activity by measuring reduction in ciprofloxacin MIC at 0.78 ug/ml by microdilution method based Checkerboard assay
[6] = Drug metabolism in mouse liver microsomes assessed as oxidation at open piperidine ring or at hydroxylate at 50 uM in presence of NADPH regenerating system incubated for 120 mins by UPLC/MS analysis; assay type: ADME, microsome; details: 2 h; method in brief: as §1
[7] = target: Cytochrome P450 2D6 (Homo sapiens, UniProt P10635); assay: Inhibition of human recombinant CYP2D6 at 10 uM using beetle D-luciferin as substrate by CYP450-Glo assay; assay type: ADME; details: recombinant enzyme
Method in brief: (§2)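 Luminescent P450-Glo assay in which recombinant human CYP3A4 or CYP2D6 converts a beetle D-luciferin derivative to D-luciferin. Compound was tested at 1 and 10 µM.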

[8] = target: Cytochrome P450 3A4 (Homo sapiens, UniProt P08684); assay: (§3) Inhibition of human recombinant CYP3A4 at 10 uM using beetle D-luciferin as substrate by CYP450-Glo assay; assay type: ADME; details: recombinant enzyme, 10 µM; method in brief: as §2
[9] = system: Staphylococcus aureus; assay: Synergistic potentiation of ciprofloxacin-induced antimicrobial activity against Staphylococcus aureus SA-1199 at 0.78 to 100 ug/ml by microdilution method based Checkerboard assay; assay type: functional, organism-based
[10] = Metabolic stability in mouse liver microsomes assessed as parent compound remaining at 50 uM in presence of NADPH regenerating system incubated for 120 mins by UPLC/MS analysis; assay type: ADME, microsome; details: read-out: Stability; method in brief: as §1
[11] = system: Staphylococcus aureus; assay: Induction of membrane depolarization in Staphylococcus aureus SA-1199B expressing wild type norA at 1 to 10 ug/ml incubated for 30 mikns by DiOC2(3) fluorescent probe based cytofluorimetry; assay type: organism-based; details: in vivo
Method in brief: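 SA-1199B was grown in MHB at 37 °C to OD600 0.6, washed, and diluted to 1×10^6 CFU/mL in filtered PBS. DiOC2(3) was added at 30 µM final, and compound at 1, 5 or 10 µg/mL for 30 min. CCCP 5 µM final served as positive control. Flow cytometry with 488 nm excitation gave a red/green ratio normalized to the DiOC2(3) blank, expressed as % depolarized versus drug-free control.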

[12] = Drug metabolism in mouse liver microsomes assessed as compound oxidation at 50 uM in presence of NADPH regenerating system incubated for 120 mins by UPLC/MS analysis; assay type: ADME, microsome; details: 2 h; method in brief: as §1
[13] = target: CYP3A4 (Homo sapiens, UniProt P08684); assay: as §3; assay type: ADME; details: recombinant CYP3A4, probe beetle D-luciferin; method in brief: as §2
[14] = target: T2, Multidrug export protein MepA (Staphylococcus aureus (strain NCTC 8325)) (UniProt Q2G140); assay: Inhibition of MepA in Staphylococcus aureus SA-K2886 assessed as synergistic potentiation of EtBr-induced antimicrobial activity by measuring […] at 3.13 ug/ml by microdilution method based Checkerboard assay (reference value: 25 ug/ml)
T2 sequence (whole entry): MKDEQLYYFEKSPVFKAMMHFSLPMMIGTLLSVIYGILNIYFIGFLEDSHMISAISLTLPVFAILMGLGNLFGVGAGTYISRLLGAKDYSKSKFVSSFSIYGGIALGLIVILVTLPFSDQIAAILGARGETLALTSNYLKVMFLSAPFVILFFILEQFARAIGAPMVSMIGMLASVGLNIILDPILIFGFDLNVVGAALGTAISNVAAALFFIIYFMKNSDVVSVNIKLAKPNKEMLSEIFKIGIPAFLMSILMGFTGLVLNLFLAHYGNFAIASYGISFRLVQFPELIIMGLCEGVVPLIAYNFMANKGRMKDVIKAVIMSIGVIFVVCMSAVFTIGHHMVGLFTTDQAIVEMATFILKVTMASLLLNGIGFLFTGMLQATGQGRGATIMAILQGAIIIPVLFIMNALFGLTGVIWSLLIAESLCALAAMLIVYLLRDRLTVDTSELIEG
Method in brief: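 Checkerboard combination of EtBr with compound, using broth microdilution MICs. SA-K2886 (norA-deleted, pALC2073-mepA) and SA-K2885 (norA-deleted, empty pALC2073) were run with 0.05 µg/mL tetracycline in all experiments to induce the xyl/tetO promoter.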

[15] = Drug metabolism in mouse liver microsomes assessed as compound hydroxylation at 50 uM in presence of NADPH regenerating system incubated for 120 mins by UPLC/MS analysis; assay type: ADME, microsome; details: 2 h; method in brief: as §1

Sequence of Cytochrome P450 2D6 (P10635 whole entry): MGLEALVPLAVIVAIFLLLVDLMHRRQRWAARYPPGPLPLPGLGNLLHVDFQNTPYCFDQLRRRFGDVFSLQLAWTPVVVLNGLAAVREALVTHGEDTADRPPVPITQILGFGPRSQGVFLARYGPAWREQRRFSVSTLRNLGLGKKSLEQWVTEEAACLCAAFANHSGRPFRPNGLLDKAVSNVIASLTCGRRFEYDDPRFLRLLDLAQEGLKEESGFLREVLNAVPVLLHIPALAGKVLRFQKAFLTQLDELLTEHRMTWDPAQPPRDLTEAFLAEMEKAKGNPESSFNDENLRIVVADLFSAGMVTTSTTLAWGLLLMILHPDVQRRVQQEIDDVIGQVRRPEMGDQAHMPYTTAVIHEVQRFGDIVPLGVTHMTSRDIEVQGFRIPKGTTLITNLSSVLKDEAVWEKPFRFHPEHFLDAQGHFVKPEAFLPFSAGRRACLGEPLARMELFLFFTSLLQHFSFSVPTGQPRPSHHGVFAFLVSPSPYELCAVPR
Sequence of Cytochrome P450 3A4 (P08684 whole entry): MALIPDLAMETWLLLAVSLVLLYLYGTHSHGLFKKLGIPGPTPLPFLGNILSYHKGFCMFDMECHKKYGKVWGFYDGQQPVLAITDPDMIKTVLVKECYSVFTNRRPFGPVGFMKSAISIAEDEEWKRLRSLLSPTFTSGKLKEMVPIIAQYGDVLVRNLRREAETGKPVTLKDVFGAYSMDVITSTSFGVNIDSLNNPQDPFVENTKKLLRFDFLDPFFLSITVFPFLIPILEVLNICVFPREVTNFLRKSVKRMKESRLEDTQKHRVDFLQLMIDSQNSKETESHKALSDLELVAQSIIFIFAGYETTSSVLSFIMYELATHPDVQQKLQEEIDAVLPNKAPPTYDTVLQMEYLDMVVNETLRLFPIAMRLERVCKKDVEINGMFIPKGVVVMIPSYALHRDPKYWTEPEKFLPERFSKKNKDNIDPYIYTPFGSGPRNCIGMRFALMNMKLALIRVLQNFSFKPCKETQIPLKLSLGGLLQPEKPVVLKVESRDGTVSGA
Sequence of CYP3A4 (P08684 whole entry): as above

Structure (SMILES) | selectivity ratio [1] | MIC [2] [µg/mL] | Drug metabolism [3] | fold change (FC) [4] | fold change (FC) [5] | Drug metabolism [6] | inhibition (INH) [7] | inhibition (INH) [8] | inhibition [9] | remaining at 2 h, 50 µM [10] [%] | Activity [11] | Drug metabolism [12] | inhibition at 10 µM [13] [%] | MIC [14] [µg/mL] | Drug metabolism [15]
CCCOc1ccc(-c2cc(OCCN3CCCCC3)c3cc(OC)ccc3n2)cc1 | > 128 | 12.5 (≈ 29.7 µM) | Metabolite_Detected | 8 | 8 | Metabolite_Detected | Active | Not Active | Active | > 90 | Dose-dependent effect | – | – | – | –
CCCOc1ccc(-c2cc(OCCN3CCc4cc(OC)c(OC)cc4C3)c3cc(OC)c(OC)cc3n2)cc1 | – | 100 (≈ 179 µM) | – | – | 8 | – | Active | – | Active | 62 | Dose-dependent effect | Metabolite_Detected | ≤ 60 | < 1.56 | Metabolite_Detected
